The test system of data set [1] is CHP-134. The experiment in a line: Growth inhibition of MYCN-amplified human CHP-134 cells assessed as reduction in cell viability measured after 3 days by Celltiter-glo assay. It counts as functional. The settings on record: CHP-134, 72 h, time 3 day. An outline of the steps:
(§1)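 MYCN-amplified Kelly and CHP-134 neuroblastoma cells were exposed to a nine-point serial dilution for 3 days. Viability was read by CellTiter-Glo and normalized to DMSO-treated cells, and GI50 was calculated. Values are reported with standard error of the mean. The highest dose tested was 5.00 or 2.50 μM.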
For orientation: ATP-based viability assays read luminescence as a measure of living cells.

Data set [2] in a line: Growth inhibition of MYCN-amplified human Kelly cells assessed as reduction in cell viability measured after 3 days by Celltiter-glo assay. It counts as functional. The settings on record: 72 h, time 3 day. An outline of the steps:
as §1

Data set [3] addresses T1, Tubulin (Homo sapiens) (UniProt P68371+Q9H4B7+P0DPH7+P68366+Q13509+Q71U36+P04350+Q3ZCM7+P07437+P68363+Q9BQE3+Q6PEY2+Q13885+Q9BVA1+Q9BUF5). In words: Disruption of microtubule network in human Kelly cells at 100 nM incubated for 24 hrs by DAPI staining based immunofluorescence analysis. It counts as cell-based. The essentials: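 Immunostained for α-tubulin (Alexa-488) with DAPI nuclear counterstain. Microtubule network integrity and tubulin compaction around nuclei assessed from representative images.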

The subject of data set [4] is Kelly. In words: Induction of cell cycle arrest in human Kelly cells assessed as increase in cyclin B1 expression at 100 nM measured after 24 hrs by Western blot analysis. The format is functional, cell-based. The essentials: (§2)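 Lysates immunoblotted for mitotic markers cyclin B1 and histone H3 phosphorylated at Ser10. GAPDH used as loading control. Levels compared against DMSO vehicle.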
In general terms: A western blot detects proteins with antibodies after separation by electrophoresis.

Data set [5] in a line: Microsomal stability in human liver microsomes assessed as half life. It counts as ADME, Microsome. (Liver microsomes are vesicles of endoplasmic reticulum, rich in cytochrome P450 enzymes.)
For data set [6], the system named is CHP-134. The experiment in a line: Induction of cell cycle arrest in human CHP-134 cells at 100 nM measured after 24 hrs by PI/RNAse staining based flow cytometric analysis. It counts as functional. An outline of the steps: (§3)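 Cell cycle phase distribution, including G2/M fraction, quantified. n = 3 biological replicates, standard error. Unpaired two-tailed t test.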

Data set [7] deals with T1, Tubulin (Homo sapiens). The experiment in a line: Inhibition of tubulin polymerization (unknown origin) assessed as destabilization of microtubule formation at 5 uM incubated for 45 mins by plate reader analysis. The format is protein-complex assay.
Data set [8] deals with Kelly. In words: Induction of cell cycle arrest in human Kelly cells assessed as accumulation of cells in G2/M phase at 100 nM measured after 24 hrs by PI/RNAse staining based flow cytometric analysis. The format is functional. The essentials:
as §3

Data set [9] has as its system Kelly. In words: Induction of cell cycle arrest in human Kelly cells assessed as increase in phospho-histone H3 expression at 100 nM measured after 24 hrs by Western blot analysis. It counts as functional, cell-based. The essentials: as §2
Data set [10] has as its system CHP-134. The experiment in a line: Induction of cell cycle arrest in human CHP-134 cells assessed as increase in phospho-histone H3 expression at 100 nM measured after 24 hrs by Western blot analysis. It counts as functional, cell-based. The essentials: as §2
The next data set deals with SK-N-BE(2)-C. The experiment in a line: Antiproliferative activity against MYCN-amplified human SK-N-BE(2)-C cells assessed as reduction in cell viability measured after 3 days by Cell titer-glo assay. It counts as functional, cell-based. As to conditions: time 3.0 day.
Data set [11] concerns CHP-134. In words: Induction of cell cycle arrest in human CHP-134 cells assessed as increase in cyclin B1 expression level at 100 nM measured after 24 hrs by Western blot analysis. The format is functional, cell-based. The essentials:
as §2

The subject of data set [12] is Kelly. In words: Induction of cell cycle arrest in human Kelly cells assessed as increase in phospho-histone H3 expression at 500 nM measured after 24 hrs by Western blot analysis. The format is functional, cell-based. An outline of the steps:
(§4)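 Protein lysates were immunoblotted for the mitotic markers cyclin B1 and histone H3 phosphorylated at Ser10, with GAPDH as the loading control.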

Data set [13] concerns the target T1, Tubulin (Homo sapiens). The experiment in a line: Disruption of microtubule network in human Kelly cells at 500 nM incubated for 24 hrs by DAPI staining based immunofluorescence analysis. It counts as cell-based. An outline of the steps: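 Cells were then immunostained for α-tubulin (Alexa-488), with nuclei counterstained by DAPI. The microtubule network was examined in representative images.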

In data set [14] the test system is Kelly. In words: Induction of cell cycle arrest in human Kelly cells assessed as increase in cyclin B1 expression at 500 nM measured after 24 hrs by Western blot analysis. It counts as functional, cell-based. The essentials:
as §4

Data set [15] concerns CHP-134. The experiment in a line: Induction of cell cycle arrest in human CHP-134 cells assessed as increase in phospho-histone H3 expression at 500 nM measured after 24 hrs by Western blot analysis. It counts as functional, cell-based. The essentials:
as §4

The subject of data set [16] is Kelly. The experiment in a line: Effect on cell cycle distribution in human Kelly cells at 500 nM measured after 24 hrs by PI/RNAse staining based flow cytometric analysis. The format is functional. An outline of the steps: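 Kelly cells were treated with 500 nM compound or DMSO for 24 h. Cell cycle phase distribution was then profiled and quantified, with n = 3 biological replicates and standard error shown.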

The test system of data set [17] is CHP-134. In words: Induction of cell cycle arrest in human CHP-134 cells assessed as increase in cyclin B1 expression level at 500 nM measured after 24 hrs by Western blot analysis. It counts as functional, cell-based. The essentials: as §4

The source made the active and inactive calls. Some results are limits rather than exact numbers.

14 molecules from ChEMBL document CHEMBL5390213 (ACS Med Chem Lett, 2023) can be followed below.

As usually defined, the GI50 is the concentration giving 50% growth inhibition. As for `COc1c(Br)cc(-c2nccn3cc(-c4ccc(C)cc4)nc23)cc1Br`, the concentration for 50% growth inhibition (GI50) is 469 nM in the data set with CHP-134 [1] and 504 nM in [2].

Usually half-life stands for the time needed for the level to fall by half in the phase considered. With `COc1cc(-c2nccn3cc(-c4ccc(C)cc4)nc23)cc(OC)c1OC`, the result at Tubulin (Homo sapiens) [3], in the data set on Kelly [4], with CHP-134 [6], in the data set with Kelly [8], with Kelly [9] and with CHP-134 [10] was Active. Further, the outcome in the data set on SK-N-BE(2)-C and with CHP-134 [11] was Active. The half-life in data set [5] was found to be 26 min. Further, the inhibition result at Tubulin (Homo sapiens) [7] is “Active”. Moreover, the GI50 with CHP-134 [1] came out at 7 nM; in data set [2], 12 nM.

Consider `COc1c(Cl)cc(-c2nccn3cc(-c4ccc(C)cc4)nc23)cc1Cl`, for which the inhibition result at Tubulin (Homo sapiens) [7] was “Active”. Also, the GI50 turned out to be 79 nM in the data set with CHP-134 [1] and 165 nM in data set [2]. Also, the result with SK-N-BE(2)-C was Active.

In the case of `COc1cc(-c2cc(C)cn3cc(-c4ccc(C)cc4)nc23)cc(OC)c1OC`, the GI50 in the data set on CHP-134 [1] was 381 nM; in data set [2] it was 717 nM.

For the molecule `COc1cc2c(c(OC)c1OC)-c1ccc(OC)c(=O)cc1[C@@H](NC(C)=O)CC2` [COLCHICINE], the outcome with Kelly [4], with Kelly [9], with CHP-134 [10] and in the data set on CHP-134 [11] was Active. Further, the half-life in data set [5] was over 60 min. Moreover, the GI50 in the data set with CHP-134 [1] worked out at 8 nM; in data set [2] it was 9 nM.

Regarding `Cc1ccc(-c2cn3ccnc(-c4cc(Cl)c(F)c(Cl)c4)c3n2)cc1`, the GI50 (with CHP-134 [1]; in [2]) was over 2500 nM in each case.

`Cc1ccc(-c2cn3ccnc(-c4cc(F)cc(F)c4)c3n2)cc1`: the GI50 was 474 nM with CHP-134 [1] and 438 nM in [2].

Turning to `COc1cc(-c2cccn3cc(-c4ccc(C(F)(F)F)cc4)nc23)cc(OC)c1OC`, the GI50 with CHP-134 [1] was 2090 nM; in data set [2], over 5000 nM.

Turning to `COc1ccc(-c2cn3cccc(-c4cc(OC)c(OC)c(OC)c4)c3n2)cc1`, the GI50 was determined as 511 nM in the data set with CHP-134 [1] and 1370 nM in data set [2].

On to `COc1cc(-c2cccn3cc(-c4ccc(Cl)cc4)nc23)cc(OC)c1OC`, for which the values for the GI50 (with CHP-134 [1]; in data set [2]) were 1620 nM and 3420 nM, respectively.

On to `COc1cc(-c2cccc3nc(-c4ccc(C)cc4)cn23)cc(OC)c1OC`, for which the GI50 worked out at 3320 nM in the data set with CHP-134 [1] and 4920 nM in data set [2].

Consider `COc1c(F)cc(-c2nccn3cc(-c4ccc(C)cc4)nc23)cc1F`, for which the result in the data set with Kelly [12], at Tubulin (Homo sapiens) [13], in the data set on Kelly [14], in the data set with CHP-134 [15], in the data set with Kelly [16] and in the data set on CHP-134 [17] was inactive. Besides, in data set [5], the half-life was 36.1 min. At Tubulin (Homo sapiens) [7], the inhibition result is “Active”. Besides, the values for the GI50 (in the data set on CHP-134 [1]; in data set [2]) were 175 nM and 402 nM, respectively. In addition, in the data set on SK-N-BE(2)-C, the outcome was Active.

Regarding `COc1cc(-c2cccn3cc(-c4ccc(F)cc4)nc23)cc(OC)c1OC`, the GI50 came out at 1610 nM with CHP-134 [1] and 3000 nM in data set [2].

On to `COc1cc(-c2cccn3cc(-c4ccc(C)cc4)nc23)cc(OC)c1OC`, for which the inhibition result at Tubulin (Homo sapiens) [7] was “Active”. The GI50 in the data set on CHP-134 [1] is 152 nM; in [2] it was 217 nM.
